Experimental findings from ChEMBL document CHEMBL3997782, “Methoxylated 2'-hydroxychalcones as antiparasitic hit compounds” (Eur J Med Chem, 2017) are described below.

The structures appear in SMILES notation. Converted amounts (≈) assume the structure as drawn.

The subject of series [1] is Trypanosoma brucei brucei. As to the kind of experiment: Anti-parasitic activity against bloodstream form of Trypanosoma brucei brucei Lister 427 after 72 hrs by resazurin-based assay. The following applies: Lister 427, 72 h. In kind it is functional. The gist of the method: (§1)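 Bloodstream-form T. brucei, modified resazurin-based viability assay. EC50 is the arithmetic mean of at least two independent determinations, each run in triplicate.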
(Resazurin is reduced to fluorescent resorufin, in cell work by metabolically active cells.)

In series [2] the test system is Trypanosoma brucei brucei. Put plainly: Anti-parasitic activity against bloodstream form of Trypanosoma brucei brucei Lister 427 at 10 uM after 72 hrs by resazurin-based assay relative to control. In kind it is functional. Conditions: Lister 427, 72 h. The essentials: as §1
Series [3] is described as follows: Cytotoxicity against human A549 cells assessed as cell growth at 10 uM by Cell titer-Glo assay relative to control. It is filed as cell-based. The following applies: read-out: Activity. The essentials:
(§2)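 A549 and WI-38 cells grown in DMEM with 10% v/v FCS, streptomycin 100 µg/ml and penicillin G 100 U/ml. Cell number read as cellular ATP by CellTiter-Glo luminescence. Growth 60–100% scored non-cytotoxic, 0–60% cytostatic, below 0 cytotoxic.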

Series [4] can be described thus: Cytotoxicity against human […] cells assessed as cell growth at 10 uM by Cell titer-Glo assay relative to control. The following applies: WI-38 cells, read-out: Activity. In kind it is cell-based. The essentials:
as §2
On the technique in general: In ATP-based viability assays light output follows the ATP content of the culture.

The nature of series [5]: Cytotoxicity against human […] cells assessed as cell growth by Cell titer-Glo assay. The following applies: WI-38 cells. It is filed as cell-based. The gist of the method:
as §2

The target in series [6] is Aurora kinase B (Homo sapiens, UniProt Q96GD4). Put plainly: Inhibition of N-terminal-GST-tagged recombinant full length human Aurora B expressed in baculovirus infected Sf9 cells at 10 uM using native Swine Myelin Basic Protein as substrate measured after 60 mins by ADP-Glo assay relative to control. The following applies: probe native Swine Myelin Basic Protein. The gist of the method:
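Aurora B kinase activity measured by ADP-Glo, which detects ADP formed through a coupled luciferase luminescence read-out.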
A general note: ADP-Glo first removes unused ATP, then detects ADP through luciferase.

Series [7] addresses T1, CYP1A2 (Homo sapiens, UniProt P05177).
T1 sequence (P05177 whole entry): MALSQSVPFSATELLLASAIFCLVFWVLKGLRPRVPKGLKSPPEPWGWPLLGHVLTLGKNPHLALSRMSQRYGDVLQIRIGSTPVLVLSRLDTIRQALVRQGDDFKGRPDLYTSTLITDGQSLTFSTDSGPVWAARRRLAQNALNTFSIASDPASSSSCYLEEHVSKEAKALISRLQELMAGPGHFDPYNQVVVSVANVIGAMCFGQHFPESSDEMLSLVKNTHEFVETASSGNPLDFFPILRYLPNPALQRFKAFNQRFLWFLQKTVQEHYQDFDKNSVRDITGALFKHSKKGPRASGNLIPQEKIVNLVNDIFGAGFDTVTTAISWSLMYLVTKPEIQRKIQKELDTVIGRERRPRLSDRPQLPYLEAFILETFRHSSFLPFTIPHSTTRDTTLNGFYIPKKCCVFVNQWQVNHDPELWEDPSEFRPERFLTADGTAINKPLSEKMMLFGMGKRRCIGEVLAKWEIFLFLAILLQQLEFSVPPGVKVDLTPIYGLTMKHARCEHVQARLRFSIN
As to the kind of experiment: Inhibition of human CYP1A2 expressed in baculovirus-infected insect cells at 10 uM using Luciferin-1A2 as substrate in presence of NADPH by P450-Glo luminescence assay relative to control. In kind it is ADME. The following applies: probe Luciferin-1A2. The essentials:
(§3)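 CYP enzymes as microsomal preparations from baculovirus-infected insect cells, run on the P450-Glo luminogenic substrate platform. A fall in light output indicates inhibition.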

The target in series [8] is Cytochrome P450 2C9 (Homo sapiens, UniProt P11712). Put plainly: Inhibition of human CYP2C9 expressed in baculovirus-infected insect cells using Luciferin-H as substrate in presence of NADPH by P450-Glo luminescence assay.
Cytochrome P450 2C9, sequence (P11712 whole entry): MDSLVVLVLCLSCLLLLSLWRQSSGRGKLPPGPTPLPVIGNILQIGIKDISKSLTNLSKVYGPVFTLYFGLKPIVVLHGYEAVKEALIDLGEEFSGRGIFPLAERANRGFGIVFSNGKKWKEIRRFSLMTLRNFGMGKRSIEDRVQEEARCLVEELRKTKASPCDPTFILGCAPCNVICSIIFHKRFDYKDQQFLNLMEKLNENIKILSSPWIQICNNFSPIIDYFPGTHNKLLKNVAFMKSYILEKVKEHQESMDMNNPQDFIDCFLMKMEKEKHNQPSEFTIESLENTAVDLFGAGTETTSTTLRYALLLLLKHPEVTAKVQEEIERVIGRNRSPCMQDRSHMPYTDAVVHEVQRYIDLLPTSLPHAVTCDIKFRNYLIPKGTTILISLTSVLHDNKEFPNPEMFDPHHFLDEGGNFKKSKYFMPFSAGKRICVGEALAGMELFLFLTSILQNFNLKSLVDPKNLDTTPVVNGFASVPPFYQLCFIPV
Series [9] has as its target CYP2C19 (Homo sapiens, UniProt P33261). As to the kind of experiment: Inhibition of human CYP2C19 expressed in baculovirus-infected insect cells at 10 uM using Luciferin-H EGE as substrate in presence of NADPH by P450-Glo luminescence assay relative to control. Conditions: probe Luciferin-H EGE. In kind it is ADME. The essentials: as §3
For series [10], the target named is CYP2D6 (Homo sapiens, UniProt P10635). As to the kind of experiment: Inhibition of human CYP2D6 expressed in baculovirus-infected insect cells at 10 uM using Luciferin-ME EGE as substrate in presence of NADPH by P450-Glo luminescence assay relative to control. In kind it is ADME. Conditions: probe Luciferin-ME EGE. The essentials:
as §3

The target in series [11] is CYP3A4 (Homo sapiens, UniProt P08684). Put plainly: Inhibition of human CYP3A4 expressed in baculovirus-infected insect cells at 10 uM using Luciferin-PFBE as substrate in presence of NADPH by P450-Glo luminescence assay relative to control. The following applies: probe Luciferin-PFBE. In kind it is ADME.
CYP3A4, sequence (P08684 whole entry): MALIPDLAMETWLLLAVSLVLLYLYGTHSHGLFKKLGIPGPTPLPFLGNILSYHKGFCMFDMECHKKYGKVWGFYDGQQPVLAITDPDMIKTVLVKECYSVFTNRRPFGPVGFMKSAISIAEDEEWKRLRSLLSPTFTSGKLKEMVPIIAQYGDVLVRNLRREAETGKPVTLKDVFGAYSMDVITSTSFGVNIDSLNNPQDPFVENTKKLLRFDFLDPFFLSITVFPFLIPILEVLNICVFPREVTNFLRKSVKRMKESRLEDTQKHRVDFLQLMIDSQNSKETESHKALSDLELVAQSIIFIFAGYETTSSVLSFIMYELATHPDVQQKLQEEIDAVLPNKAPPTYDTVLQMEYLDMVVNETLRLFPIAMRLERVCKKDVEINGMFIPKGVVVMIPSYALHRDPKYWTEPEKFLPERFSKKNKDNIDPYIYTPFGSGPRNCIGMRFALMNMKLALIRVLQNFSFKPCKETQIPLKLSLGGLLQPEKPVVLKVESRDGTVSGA
Series [12] can be described thus: Solubility of the compound in water measured after 18 hrs by UV-vis spectroscopic method. It is filed as physicochemical. The essentials:
(§4)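 Saturated suspensions prepared at 100 µM in water, 100 µM in PBS, 200 µM in PBS + 10% DMSO and 10 mM in PBS + 50% DMSO. Held 18 h at 25°C, passed through a 0.2 µm filter, then quantified by UV-Vis absorbance at 312 nm using the calculated extinction coefficient.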

Series [13] is described as follows: Solubility of the compound in phosphate buffered saline measured after 18 hrs by UV-vis spectroscopic method. In kind it is physicochemical. The gist of the method:
as §4

Series [14] in a line: Solubility of the compound in phosphate buffered saline with 10% DMSO measured after 18 hrs by UV-vis spectroscopic method. In kind it is physicochemical. The gist of the method:
as §4

Series [15] is described as follows: Drug uptake in BALB/c mouse plasma at 1 mg/kg, iv measured after 15 mins by LC-MS method. In kind it is ADME, organism-based. The gist of the method: (§5)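 BALB/c mice dosed either free (8% DMSO; 1 mg/kg IV or 20 mg/kg oral), or 20 mg/kg oral in 50% w/v hydroxypropyl-β-cyclodextrin, or 20 mg/kg oral in 25% cyclodextrins plus 50% PEG 400. Serial submandibular blood samples stored at -20°C. Plasma measured by isocratic LC-MS (acetonitrile:water 80:20, 0.2 ml/min), quantifier transition m/z 315.0>161.0.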

The nature of series [16]: Drug uptake in BALB/c mouse plasma at 1 mg/kg, iv measured after 30 mins by LC-MS method. It is filed as ADME, organism-based. The gist of the method: as §5
A short description of series [17]: Drug uptake in BALB/c mouse plasma at 20 mg/kg, po as cyclodextrin/PEG400 formulation measured after 0.25 hrs by LC-MS method. In kind it is ADME, organism-based. The gist of the method:
as §5

Series [18] in a line: Drug uptake in BALB/c mouse plasma at 20 mg/kg, po as cyclodextrin/PEG400 formulation measured after 1 hr by LC-MS method. In kind it is ADME, organism-based. The essentials:
as §5

Series [19] can be described thus: Drug uptake in BALB/c mouse plasma at 20 mg/kg, po measured after 0.25 hrs by LC-MS method. In kind it is ADME, organism-based. The gist of the method:
as §5

Series [20] can be described thus: Drug uptake in BALB/c mouse plasma at 20 mg/kg, po measured after 0.5 hrs by LC-MS method. In kind it is ADME, organism-based. The gist of the method: as §5
Series [21] can be described thus: Drug uptake in BALB/c mouse plasma at 20 mg/kg, po measured after 0.75 hrs by LC-MS method. It is filed as ADME, organism-based. The gist of the method:
as §5

Series [22] can be described thus: Drug uptake in BALB/c mouse plasma at 20 mg/kg, po measured after 1 hr by LC-MS method. It is filed as ADME, organism-based. The gist of the method: as §5
Series [23] in a line: Drug uptake in BALB/c mouse plasma at 20 mg/kg, po as 50%% cyclodextrin formulation measured after 0.75 hrs by LC-MS method. In kind it is ADME, organism-based. The essentials: as §5
Series [24] is described as follows: Drug uptake in BALB/c mouse plasma at 20 mg/kg, po as 50% cyclodextrin formulation measured after 3 hrs by LC-MS method. It is filed as ADME, organism-based. The essentials: as §5

Aurora kinase B, sequence (Q96GD4 whole entry): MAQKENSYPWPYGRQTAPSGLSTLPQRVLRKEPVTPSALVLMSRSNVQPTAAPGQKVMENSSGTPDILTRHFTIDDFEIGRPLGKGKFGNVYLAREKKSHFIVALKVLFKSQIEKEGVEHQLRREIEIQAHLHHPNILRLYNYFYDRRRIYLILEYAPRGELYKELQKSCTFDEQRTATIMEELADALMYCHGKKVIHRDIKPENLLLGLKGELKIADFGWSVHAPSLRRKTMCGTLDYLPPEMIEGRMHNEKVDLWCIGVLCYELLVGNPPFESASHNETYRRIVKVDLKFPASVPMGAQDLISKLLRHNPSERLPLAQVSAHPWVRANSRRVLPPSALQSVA
CYP2C19, sequence (P33261 whole entry): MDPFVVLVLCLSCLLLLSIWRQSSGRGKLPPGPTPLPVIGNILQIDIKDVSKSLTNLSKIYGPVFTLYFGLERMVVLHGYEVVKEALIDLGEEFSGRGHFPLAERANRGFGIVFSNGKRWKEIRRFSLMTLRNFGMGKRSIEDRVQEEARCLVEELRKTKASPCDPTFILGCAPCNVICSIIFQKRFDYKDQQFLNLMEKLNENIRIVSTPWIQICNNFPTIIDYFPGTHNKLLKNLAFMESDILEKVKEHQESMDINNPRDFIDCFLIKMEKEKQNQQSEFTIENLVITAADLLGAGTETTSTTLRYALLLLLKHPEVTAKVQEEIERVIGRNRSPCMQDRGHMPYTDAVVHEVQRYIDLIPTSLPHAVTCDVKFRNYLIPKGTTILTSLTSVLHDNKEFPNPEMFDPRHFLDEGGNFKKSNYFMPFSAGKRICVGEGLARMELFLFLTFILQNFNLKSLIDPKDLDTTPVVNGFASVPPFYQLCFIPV
CYP2D6, sequence (P10635 whole entry): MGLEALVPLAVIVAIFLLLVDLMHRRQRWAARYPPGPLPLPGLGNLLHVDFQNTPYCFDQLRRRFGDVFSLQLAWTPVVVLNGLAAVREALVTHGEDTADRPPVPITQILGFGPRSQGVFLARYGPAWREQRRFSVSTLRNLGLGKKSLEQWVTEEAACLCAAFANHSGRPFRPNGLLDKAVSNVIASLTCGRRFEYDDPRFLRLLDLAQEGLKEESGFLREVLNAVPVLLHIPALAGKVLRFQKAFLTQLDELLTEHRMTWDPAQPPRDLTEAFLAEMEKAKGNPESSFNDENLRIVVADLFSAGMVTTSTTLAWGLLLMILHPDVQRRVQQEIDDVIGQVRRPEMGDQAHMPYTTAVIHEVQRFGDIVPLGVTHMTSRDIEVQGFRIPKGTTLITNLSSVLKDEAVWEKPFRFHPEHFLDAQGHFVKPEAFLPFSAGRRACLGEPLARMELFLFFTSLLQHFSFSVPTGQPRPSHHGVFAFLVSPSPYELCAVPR

For orientation: EC50 means the concentration at which the effect is half-maximal. Low values mean an effect from little substance, high ones a need for much substance. A word on the inhibition: it is the drop in the measured response relative to a control, in per cent. One may read the GI50 as the concentration that inhibits growth by half. What is called IC50 is the point on the concentration scale where inhibition reaches its midpoint. By solubility is commonly meant the dissolved amount per volume that the medium holds. On to `COc1cccc(/C=C/C(=O)c2cc(OC)c(OC)cc2O)c1`, for which the EC50 in series [1] stood at 4.2 µM. Besides, the inhibition at 10 µM in series [2] was found to be 100%; in [7], 98%; in series [9], 49.2%; in series [10] it was 58.8%; in [11] it was 12.4%. The viability at 10 µM in series [3] stood at 95.5%; in series [4], 96.1%. Moreover, in series [5], the 50% growth inhibitory concentration (GI50) was 10.8 µM. Also, in series [6], the inhibition at 1 h, 10 µM was -6.8%. Further, in series [8], the IC50 came out at 42.1 µM. In addition, the figures for the solubility at 18 h in series [12], in series [13] and in series [14] were 0.91 µM (≈ 0.286 µg/mL), 2.37 µM (≈ 0.745 µg/mL) and 11.4 µM (≈ 3.59 µg/mL), respectively. Also, the concentration at 0.25 h in series [15] turned out to be 74 nM; in series [17], 48 nM; in [19] it was 270 nM. The concentration at 0.5 h in series [16] came out at 55 nM; in series [20], 49 nM. Besides, the concentration at 1 h was found to be 18 nM in series [18] and 9 nM in series [22]. In addition, the concentration at 0.75 h came out at 12 nM in series [21] and 164 nM in [23]. This compound had a concentration at 3 h in series [24] of 10 nM.
